Measurements from ChEMBL document CHEMBL3286166, “Structure-activity relationships of the truncated norzoanthamines exhibiting collagen protection toward anti-osteoporotic activity” (Bioorg Med Chem, 2014).

Species on record: Rattus norvegicus
Assay: Binding affinity to rat tail type 1 collagen assessed as collagen protection activity against Clostridium histolyticum collagenase-mediated digestion at 10 uM after 180 mins by Sirius red dye based microplate reader analysis relative to norzoanthamine
Procedure, shortened: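 Acid-solubilized rat tail type I collagen diluted to 1.11 mg/mL in 50 mM Tris (pH 7.4) with 100 mM NaCl and 5 mM CaCl₂. Compound in the same buffer added, 5 min at 37 °C. Digestion started with 2 mg/mL Clostridium histolyticum collagenase at 37 °C. Aliquots at 30–180 min stained with Sirius red, 30 min room temperature, then centrifuged. Remaining collagen at 180 min normalized to norzoanthamine; buffer-only negative control; up to five samples per test.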

SMILES | Activity [%]
C[C@H]1C[C@@H]2CN3C4=CCCC[C@]4(C)CC[C@@]3(C1)O2 | 31
COC(=O)c1ccccc1-c1ccc(CN2C[C@H]3C[C@H](C)C[C@@H]2O3)cc1 | 25
COCCN1CCC[C@@]2(C)[C@]3(C)CCC[C@]12OC(=O)C3 | 15
C[C@H]1C[C@@H]2CN(Cc3ccccc3)[C@H](C1)O2 | 47
C[C@H]1C[C@@H]2CN(C(=O)OC(C)(C)C)[C@H](C1)O2 | 23
C[C@@]12CCC[C@]3(OC(=O)C1)N(Cc1ccccc1)CCC[C@@]23C | 11
COC(=O)C[C@@]1(C)[C@H]2C(=O)C[C@@H]3C(=O)C=C(C)C[C@H]3[C@]2(C)C=C2N3C[C@H]4C[C@H](C)C[C@]3(CC[C@]21C)O4 | 5
CCCCN1CCC[C@@]2(C)[C@]3(C)CCC[C@]12OC(=O)C3 | 17
C[C@H]1C[C@@H]2CN(Cc3ccc4ccccc4c3)[C@H](C1)O2 | 65
C[C@@H]1C[C@H]2CN3[C@@](CC[C@]4(C)[C@@]5(C)CCC[C@@]34OC(=O)C5)(C1)O2 | 76
C[C@H]1C[C@@H]2CN(Cc3ccc(-c4ccccc4)cc3)[C@H](C1)O2 | 20
C[C@H]1C[C@@H]2CN[C@H](C1)O2 | 31
COC(=O)c1cccc(CN2C[C@H]3C[C@H](C)C[C@@H]2O3)c1 | 25
C[C@H]1C[C@@H]2CN3[C@](CC[C@@]4(C)[C@]5(C)CCC[C@]34OC(=O)C5)(C1)O2 | 100
CCCCc1ccc(CN2C[C@H]3C[C@H](C)C[C@@H]2O3)cc1 | 45
